Laboratory results reported in ChEMBL document CHEMBL3286357, “Design, synthesis and pharmacological evaluation of novel substituted quinoline-2-carboxamide derivatives as human dihydroorotate dehydrogenase (hDHODH) inhibitors and anticancer agents” (Eur J Med Chem, 2014).

Tests used:
[1] = Antiproliferative activity against human Hep3B cells at 0.14 ug/ml for 24 hrs by MTT assay; assay type: functional, Hep 3B2
How it was run: (§1)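 HEP-3B or A-375 cells were grown in DMEM with 10% FBS, 5% HBSS, penicillin, streptomycin and amphotericin B at 37 C and 5% CO2. Cells were seeded at 2 × 10^4 per well and preincubated for 24 h. They were then exposed to ten 1:3 serial dilutions from a top concentration of 100, made from 2% DMSO stocks. MTT was added for 3 h, formazan was dissolved in DMSO, and A550 was read. Wells were run in triplicate across three independent experiments. IC50 came from dose-response curves.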

[2] = Antiproliferative activity against human Hep3B cells at 33.33 ug/ml for 24 hrs by MTT assay; assay type: functional, Hep 3B2; how it was run: as §1
A-375 [3] = test: Antiproliferative activity against human A375 cells at 0.02 ug/ml for 24 hrs by MTT assay; assay type: functional; conditions: A-375, 24 h; how it was run: as §1
[4] = Antiproliferative activity against human Hep3B cells at 100 ug/ml for 24 hrs by MTT assay; assay type: functional, Hep 3B2; how it was run: as §1
[5] = Antiproliferative activity against human Hep3B cells at 0.02 ug/ml for 24 hrs by MTT assay; assay type: functional, Hep 3B2; how it was run: as §1
[6] = Retention time of compound by HPLC analysis; assay type: physicochemical
A-375 [7] = test: Antiproliferative activity against human A375 cells at 0.41 ug/ml for 24 hrs by MTT assay; assay type: functional; conditions: A-375, 24 h; how it was run: as §1
[8] = Antiproliferative activity against human Hep3B cells at 11.11 ug/ml for 24 hrs by MTT assay; assay type: functional, Hep 3B2; how it was run: as §1
A-375 [9] = test: Antiproliferative activity against human A375 cells at 11.11 ug/ml for 24 hrs by MTT assay; assay type: functional; conditions: A-375, 24 h; how it was run: as §1
[10] = Antiproliferative activity against human Hep3B cells at 0.41 ug/ml for 24 hrs by MTT assay; assay type: functional, Hep 3B2; how it was run: as §1
HEP-3B (human hepatoma) = test: Antiproliferative activity against human Hep3B cells for 24 hrs by MTT assay
[11] = Antiproliferative activity against human Hep3B cells at 0.05 ug/ml for 24 hrs by MTT assay; assay type: functional, Hep 3B2; how it was run: as §1
[12] = Antiproliferative activity against human Hep3B cells at 3.7 ug/ml for 24 hrs by MTT assay; assay type: functional, Hep 3B2; how it was run: as §1
A-375 (human melanoma) = test: Antiproliferative activity against human A375 cells for 24 hrs by MTT assay; conditions: A-375, 24 h
A-375 [13] = test: Antiproliferative activity against human A375 cells at 100 ug/ml for 24 hrs by MTT assay; assay type: functional; conditions: A-375, 24 h; how it was run: as §1
A-375 [14] = test: Antiproliferative activity against human A375 cells at 33.33 ug/ml for 24 hrs by MTT assay; assay type: functional; conditions: A-375, 24 h; how it was run: as §1
A-375 [15] = test: Antiproliferative activity against human A375 cells at 1.23 ug/ml for 24 hrs by MTT assay; assay type: functional; conditions: A-375, 24 h; how it was run: as §1
[16] = Antiproliferative activity against human Hep3B cells at 1.23 ug/ml for 24 hrs by MTT assay; assay type: functional, Hep 3B2; how it was run: as §1
A-375 [17] = test: Antiproliferative activity against human A375 cells at 0.14 ug/ml for 24 hrs by MTT assay; assay type: functional; conditions: A-375, 24 h; how it was run: as §1
A-375 [18] = test: Antiproliferative activity against human A375 cells at 0.01 ug/ml for 24 hrs by MTT assay; assay type: functional; conditions: A-375, 24 h; how it was run: as §1
A-375 [19] = test: Antiproliferative activity against human A375 cells at 0.05 ug/ml for 24 hrs by MTT assay; assay type: functional; conditions: A-375, 24 h; how it was run: as §1
A-375 [20] = test: Antiproliferative activity against human A375 cells at 3.7 ug/ml for 24 hrs by MTT assay; assay type: functional; conditions: A-375, 24 h; how it was run: as §1
[21] = Antiproliferative activity against human Hep3B cells at 0.01 ug/ml for 24 hrs by MTT assay; assay type: functional, Hep 3B2; how it was run: as §1

| SMILES | IC50 (HEP-3B (human hepatoma)) | IC50 (A-375 (human melanoma)) | inhibition at 0.14 µg/mL [1] | inhibition at 33.33 µg/mL [2] | inhibition at 0.02 µg/mL (A-375 [3]) | inhibition at 100 µg/mL [4] | inhibition at 0.02 µg/mL [5] | inhibition at 0.41 µg/mL (A-375 [7]) | inhibition at 11.11 µg/mL [8] | inhibition at 11.11 µg/mL (A-375 [9]) | inhibition at 0.41 µg/mL [10] | inhibition at 0.05 µg/mL [11] | inhibition at 3.7 µg/mL [12] | inhibition at 100 µg/mL (A-375 [13]) | inhibition at 33.33 µg/mL (A-375 [14]) | inhibition at 1.23 µg/mL (A-375 [15]) | inhibition at 1.23 µg/mL [16] | inhibition at 0.14 µg/mL (A-375 [17]) | inhibition at 0.01 µg/mL (A-375 [18]) | inhibition at 0.05 µg/mL (A-375 [19]) | other results |
| --- | --- | --- | --- | --- | --- | --- | --- | --- | --- | --- | --- | --- | --- | --- | --- | --- | --- | --- | --- | --- | --- |
| Cc1ccc2nc(C(=O)Nc3c(F)cc(-c4cccc(F)c4)cc3F)c(C)c(C(=O)O)c2c1 | 26 µM | 31.6 µM | 6.34% | 41.2% | 0.02% | 75.2% | 1.05% | 1.53% | 35.6% | 19.2% | 15.2% | 2.11% | 31.3% | 37.3% | 26.3% | 3.65% | 21.3% | 0.98% | -1.05% | 0.35% | Retention_time [6]: 7 min; inhibition at 3.7 µg/mL (A-375 [20]): 9.25%; inhibition at 0.01 µg/mL [21]: 0.36% |
| Cc1c(C(=O)Nc2c(F)cc(-c3cccc(F)c3)cc2F)nc2ccc(OC(F)(F)F)cc2c1O | 38.3 µM | 85.5 µM | 2.01% | 41.2% | -0.35% | 80.3% | 0.67% | 1.02% | 37.9% | 11.3% | 5.62% | 1.05% | 26.4% | 25.6% | 12.3% | 1.57% | 17.2% | 0.06% | -0.68% | -0.13% | Retention_time [6]: 6.3 min; inhibition at 3.7 µg/mL (A-375 [20]): 2.06%; inhibition at 0.01 µg/mL [21]: 0.32% |
| COc1cccc2c1C(=O)c1c(O)c3c(c(O)c1C2=O)C[C@@](O)(C(=O)CO)C[C@@H]3O[C@H]1C[C@H](N)[C@H](O)[C@H](C)O1 [DOXORUBICIN] | 6.35 µM | 13.2 µM | 3.35% | 32.3% | 30.2% | 76.3% | 0.95% | -12.5% | 30.1% | 50.6% | 11.4% | 1.56% | 24.2% | 88.4% | 69.9% | -10.3% | 18.4% | -18.5% | -35.6% | -27.6% | inhibition at 3.7 µg/mL (A-375 [20]): 11.6%; inhibition at 0.01 µg/mL [21]: 0.25% |

More lines, main results first:

| IC50 (HEP-3B (human hepatoma)) | IC50 (A-375 (human melanoma)) | SMILES | inhibition at 0.14 µg/mL [1] | inhibition at 33.33 µg/mL [2] | inhibition at 0.02 µg/mL (A-375 [3]) | inhibition at 100 µg/mL [4] | inhibition at 0.02 µg/mL [5] | inhibition at 0.41 µg/mL (A-375 [7]) | inhibition at 11.11 µg/mL [8] | inhibition at 11.11 µg/mL (A-375 [9]) | inhibition at 0.41 µg/mL [10] | inhibition at 0.05 µg/mL [11] | inhibition at 3.7 µg/mL [12] | inhibition at 100 µg/mL (A-375 [13]) | inhibition at 33.33 µg/mL (A-375 [14]) | inhibition at 1.23 µg/mL (A-375 [15]) | inhibition at 1.23 µg/mL [16] | inhibition at 0.14 µg/mL (A-375 [17]) | inhibition at 0.01 µg/mL (A-375 [18]) | inhibition at 0.05 µg/mL (A-375 [19]) | other results |
| --- | --- | --- | --- | --- | --- | --- | --- | --- | --- | --- | --- | --- | --- | --- | --- | --- | --- | --- | --- | --- | --- |
| > 100 µM | > 100 µM | CCOc1ccc2nc(C(=O)Nc3c(F)cc(-c4cccc(F)c4)cc3F)c(C)c(O)c2c1 | 0.01% | 11.2% | 0.68% | 33.2% | -0.32% | 2.05% | 2.03% | 15.3% | 0.26% | -0.04% | 1.56% | 37.9% | 16.3% | 2.96% | 1.03% | 1.54% | 0.23% | 1.02% | Retention_time [6]: 7.2 min; inhibition at 3.7 µg/mL (A-375 [20]): 4.56%; inhibition at 0.01 µg/mL [21]: -0.5% |
| 90.5 µM | > 100 µM | Cc1ccc2nc(C(=O)Nc3c(F)cc(-c4cccc(F)c4)cc3F)c(C)c(O)c2c1 | 2.34% | 37.3% | 0.38% | 68.3% | 0.98% | 1.35% | 25.5% | 17.9% | 5.25% | 1.52% | 19.2% | 56.4% | 26.5% | 3.04% | 11.2% | 1.06% | 0.1% | 0.96% | Retention_time [6]: 8.8 min; inhibition at 3.7 µg/mL (A-375 [20]): 16.2%; inhibition at 0.01 µg/mL [21]: 0.22% |
